What was measured:
[1] = Fraction unbound in jugular and femoral vein-cannulated lactating Sprague-Dawley rat whole milk at 0.4 mg/ml, iv administered as infusion after 8 hrs by equilibrium dialysis method; type: ADME, organism-based
Summary of the method: (§1)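 Equilibrium dialysis of rat serum and milk against 0.133 M phosphate buffer (serum pH 7.45, milk pH 6.8), 8 h at 37°C, in 0.5 ml cells. Serum levels used were those seen in the infusion study. Both sides measured by LC-MS. n=4.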

Serum [2] = experiment: (§2) Drug uptake in jugular and femoral vein-cannulated lactating Sprague-Dawley rat serum at 0.4 mg/ml, iv administered as infusion after 2 hrs by LC-MS analysis; type: ADME, organism-based; conditions: in vivo, 2 h
Summary of the method: (§3)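 Lactating Sprague-Dawley rats on days 10–12 postpartum, cannulated. i.v. bolus of GF120918 (10 mg/kg in DMSO) or DMSO alone, then 10 min later an 8 h i.v. infusion of racemic drug in saline (0.4 mg/ml/h). Serum sampled at 2, 4, 6, 8 h. Milk collected by manual expression under light ketamine anesthesia at 8 h. Isomers quantified by LC-MS with zonisamide internal standard. n=5.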

MDCK = experiment: Asymmetrical efflux ratio of permeability in MDCK cells at 25 uM after 1 hr; type: ADME, cell-based, Canis lupus familiaris; conditions: dog
Summary of the method: (§4)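 Rat Abcg2-transfected and empty-vector MDCKII cells seeded at 1.0×10^6 cells/well on 3.0 μm Transwell filters, grown 4 days to TEER >200 Ω·cm². Racemic pantoprazole donor at 25 μM, 37°C, 5% CO2. Receiver sampled at 1, 2, 3, 4 h; [³H]mannitol checked monolayer integrity. Efflux ratio taken at 1 h from initial rates; n=3.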

[3] = target: T1, Broad substrate specificity ATP-binding cassette transporter ABCG2 (Rattus norvegicus, UniProt Q80W57); experiment: Activity at rat ABCG2 expressed in MDCK cells assessed as asymmetrical efflux ratio of permeability at 25 uM after 1 hr; type: ADME, cell-based; summary of the method: as §4
T1 sequence (Q80W57 whole entry): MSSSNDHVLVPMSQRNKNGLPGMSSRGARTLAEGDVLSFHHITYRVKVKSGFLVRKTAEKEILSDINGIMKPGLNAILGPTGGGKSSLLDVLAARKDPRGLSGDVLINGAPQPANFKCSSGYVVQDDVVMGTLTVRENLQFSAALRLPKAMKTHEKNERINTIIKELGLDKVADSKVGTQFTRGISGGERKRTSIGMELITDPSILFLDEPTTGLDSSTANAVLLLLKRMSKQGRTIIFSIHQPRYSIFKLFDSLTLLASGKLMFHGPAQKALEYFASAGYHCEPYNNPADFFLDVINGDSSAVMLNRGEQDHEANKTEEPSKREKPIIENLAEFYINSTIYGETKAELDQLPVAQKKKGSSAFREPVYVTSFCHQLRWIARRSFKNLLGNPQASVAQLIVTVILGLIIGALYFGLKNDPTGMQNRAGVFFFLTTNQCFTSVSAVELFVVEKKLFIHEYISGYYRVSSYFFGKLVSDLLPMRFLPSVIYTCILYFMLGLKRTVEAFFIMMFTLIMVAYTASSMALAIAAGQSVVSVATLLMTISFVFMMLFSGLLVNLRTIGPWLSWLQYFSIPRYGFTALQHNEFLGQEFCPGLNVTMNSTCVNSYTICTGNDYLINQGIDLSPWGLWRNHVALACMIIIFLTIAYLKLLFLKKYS

Serum [4] = experiment: (§5) Fraction unbound in jugular and femoral vein-cannulated lactating Sprague-Dawley rat serum at 0.4 mg/ml, iv administered as infusion after 8 hrs by equilibrium dialysis method; type: ADME, organism-based; conditions: in vivo, 8 h; summary of the method: as §1
Rattus norvegicus = experiment: (§6) Clearance in jugular and femoral vein-cannulated lactating Sprague-Dawley rat at 0.4 mg/ml, iv administered as infusion; type: ADME, organism-based; conditions: in vivo
Summary of the method: (§7)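 Lactating Sprague-Dawley rats on days 10–12 postpartum, jugular and femoral cannulated under ketamine/xylazine. Crossover design: i.v. bolus of GF120918 (10 mg/kg in DMSO) or DMSO 10 min before an 8 h i.v. infusion of racemic drug in saline (0.4 mg/ml/h). Enantiomers measured by chiral LC-MS. Clearance = infusion rate / mean serum level over 2–8 h. M/S = 8 h milk level / serum level. n=5.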

[5] = Drug uptake in jugular and femoral vein-cannulated lactating Sprague-Dawley rat milk at 0.4 mg/ml, iv administered as infusion after 8 hrs by LC-MS analysis in presence of GF120918; type: ADME, organism-based; conditions: in vivo; summary of the method: as §3
[6] = Drug uptake in jugular and femoral vein-cannulated lactating Sprague-Dawley rat milk at 0.4 mg/ml, iv administered as infusion after 8 hrs by LC-MS analysis; type: ADME, organism-based; conditions: in vivo; summary of the method: as §3
Serum [7] = experiment: Drug uptake in jugular and femoral vein-cannulated lactating Sprague-Dawley rat serum at 0.4 mg/ml, iv administered as infusion after 2 hrs by LC-MS analysis in presence of GF120918; type: ADME, organism-based; conditions: in vivo; summary of the method: as §3
[8] = Ratio of drug level in milk to serum in jugular and femoral vein-cannulated lactating Sprague-Dawley rat at 0.4 mg/ml, iv administered as infusion in presence of GF120918; type: ADME, organism-based; conditions: female, with GF120918
[9] = as §2; type: ADME, organism-based; conditions: female, Sprague-Dawley, serum, 0.4 mg/ml, read-out: Drug uptake; summary of the method: as §3
[10] = Dissociation constant, pKa of the compound; type: physicochemical
[11] = as §5; type: ADME, organism-based; conditions: female, Sprague-Dawley, serum, 0.4 mg/ml; summary of the method: as §1
[12] = as §6; type: ADME, organism-based; conditions: female, Sprague-Dawley, in vivo, 0.4 mg/ml; summary of the method: as §7
[13] = Protein binding in human serum; type: ADME, cell-free; conditions: read-out: PB

## COc1ccnc(C[S+]([O-])c2nc3cc(OC(F)F)ccc3[n-]2)c1OC.O.[Na+] (stereo in doubt; (+)) [PANTOPRAZOLE SODIUM]
[1]; in vivo, 8 h
  Fu: 26%
Serum [2]
  Drug uptake: 1.2 µg/mL
MDCK
  Ratio: 0.9
[3]
  Ratio: 5.15
Serum [4]
  Fu: 2.33%
Rattus norvegicus
  CL: 9.5 mL/min/kg
[5]
  Drug uptake: 0.53 µg/mL
[6]
  Drug uptake: 0.64 µg/mL

## COc1ccnc(C[S+]([O-])c2nc3cc(OC(F)F)ccc3[n-]2)c1OC.O.[Na+] (stereo in doubt; (-)) [PANTOPRAZOLE SODIUM]
Serum [7]
  Drug uptake: 37%
[1]; female, Sprague-Dawley, whole milk, 0.4 mg/ml
  fraction unbound at 8 h: 0.271
[8]
  Kp: 0.5
[9]
  concentration at 2 h: 1630 ng/mL
[3]
  Ratio: 1.51
[10]
  pKa: 3.9
[11]
  fraction unbound at 8 h: 0.0238
[12]
  clearance: 7.33 mL/min/kg
[5]
  Drug uptake: 1.1 µg/mL
[6]
  Drug uptake: 2.26 µg/mL

## COc1ccnc(C[S+]([O-])c2nc3ccc(OC(F)F)cc3[nH]2)c1OC (centres undefined) [PANTOPRAZOLE SODIUM]
[13]
  fraction unbound: < 0.02

Reference: ChEMBL document CHEMBL3526150, “Stereoselective interaction of pantoprazole with ABCG2. I. Drug accumulation in rat milk” (Drug Metab Dispos, 2012)
